Experimental findings from ChEMBL document CHEMBL1156265, “Furo[2,3-b]pyridine-based cannabinoid-1 receptor inverse agonists: synthesis and biological evaluation. Part 1” (Bioorg Med Chem Lett, 2010) are described below.

Test system in one data set: not listed separately
Briefly: Ratio of drug level in brain to plasma in rat at 1 mg/kg, iv after 4 hrs. Format: ADME, organism-based. Details: dose 1 mg/kg, route intravenous.
Conditions: not given
With `CC(C)(C)C(=O)c1oc2nc(-c3ccccc3Cl)c(-c3ccc(Cl)cc3)cc2c1NC(=O)CO`, the Kp (usually tissue or fluid exposure divided by exposure in the circulation) at 4 h turned out to be 1.8.
On the same count and under the same terms, the figure for `CC(C)(C)C(=O)c1oc2nc(-c3ccccc3Cl)c(-c3ccc(Cl)cc3)cc2c1N` is 2.3.
Turning to `CC(C)C(=O)c1oc2nc(-c3ccccc3Cl)c(-c3ccc(Cl)cc3)cc2c1NC(=O)CO`, the Kp at 4 h worked out at 0.94.

In a further data set the target is Cannabinoid receptor 1 (Homo sapiens, UniProt P21554). Briefly: Inhibition of human CB1 receptor.
Sequence of Cannabinoid receptor 1 (P21554 whole entry): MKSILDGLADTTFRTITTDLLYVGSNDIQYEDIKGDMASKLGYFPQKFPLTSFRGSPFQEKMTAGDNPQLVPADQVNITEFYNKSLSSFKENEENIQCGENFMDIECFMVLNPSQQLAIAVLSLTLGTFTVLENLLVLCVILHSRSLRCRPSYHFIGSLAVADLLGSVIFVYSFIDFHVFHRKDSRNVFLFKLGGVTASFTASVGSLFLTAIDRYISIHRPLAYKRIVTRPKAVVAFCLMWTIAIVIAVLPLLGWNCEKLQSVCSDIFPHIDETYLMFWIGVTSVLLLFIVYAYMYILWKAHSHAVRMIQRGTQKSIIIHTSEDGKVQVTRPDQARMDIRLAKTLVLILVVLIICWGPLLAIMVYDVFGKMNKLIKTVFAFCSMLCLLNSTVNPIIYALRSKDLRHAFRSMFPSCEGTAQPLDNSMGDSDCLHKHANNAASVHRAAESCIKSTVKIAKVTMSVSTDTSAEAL
Conditions: not given
On to `Nc1c(C(=O)c2ccccc2)oc2nc(-c3ccc(Cl)cc3Cl)c(-c3ccc(Cl)cc3)cc12`, for which the midpoint of inhibition, the IC50, lay at 3.5 nM.
As for `CC(=O)c1oc2nc(-c3ccc(Cl)cc3Cl)c(-c3ccc(Cl)cc3)cc2c1N`, the IC50 – broadly, the midpoint of a concentration-inhibition curve – is 56 nM.
For the compound `CCC(=O)c1oc2nc(-c3ccccc3Cl)c(-c3ccc(Cl)cc3)cc2c1N`, the IC50 amounted to 13 nM.
With `CC(C)(O)C(=O)c1oc2nc(-c3ccccc3Cl)c(-c3ccc(Cl)cc3)cc2c1N`, the IC50 worked out at 20 nM.
Same read-out and setting: the figure for `CCC(=O)c1oc2nc(-c3ccc(Cl)cc3Cl)c(-c3ccc(Cl)cc3)cc2c1N` is 17 nM; for `CC(C)(C)C(=O)c1oc2nc(-c3ccccc3Cl)c(-c3ccc(Cl)cc3)cc2c1NC(=O)CO` it is 1.2 nM.
`CC(C)(C)C(=O)c1oc2nc(-c3ccccc3Cl)c(-c3ccc(Cl)cc3)cc2c1N` registered a concentration for half-maximal inhibition (IC50) of 4.3 nM.
`CNCC(=O)Nc1c(C(=O)C(C)(C)C)oc2nc(-c3ccccc3Cl)c(-c3ccc(Cl)cc3)cc12` had an IC50 of 1.2 nM.
Still for that read-out and setting: to `CC(C)C(=O)c1oc2nc(-c3ccccc3Cl)c(-c3ccc(Cl)cc3)cc2c1NC(=O)CO` belongs 0.4 nM; to `CC(C)C(=O)c1oc2nc(-c3ccccc3Cl)c(-c3ccc(Cl)cc3)cc2c1N`, 1.7 nM; to `CC(C)C(=O)c1oc2nc(-c3ccc(Cl)cc3Cl)c(-c3ccc(Cl)cc3)cc2c1N`, 1.9 nM.
Still for that read-out and setting: the figure for `CN(C)C(=O)Nc1c(C(=O)C(C)(C)C)oc2nc(-c3ccccc3Cl)c(-c3ccc(Cl)cc3)cc12` is 0.39 nM.
Same read-out and setting: to `CC(=O)Nc1c(C(=O)C(C)(C)C)oc2nc(-c3ccccc3Cl)c(-c3ccc(Cl)cc3)cc12` belongs 0.58 nM.

Another data set relates to Rattus norvegicus. Briefly: Suppression of food intake in DIO rat at 1 mg/kg, po relative to control. Format: functional.
Conditions: not given
The method in brief: (§1)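 Acute study in diet-induced obese rats. A single oral dose was given and rats were monitored for 18 h. Food intake suppression and body weight change were measured relative to vehicle-treated controls.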
For `CC(C)(C)C(=O)c1oc2nc(-c3ccccc3Cl)c(-c3ccc(Cl)cc3)cc2c1NC(=O)CO`, the Activity came to 24%.
In the case of `CC(C)(C)C(=O)c1oc2nc(-c3ccccc3Cl)c(-c3ccc(Cl)cc3)cc2c1N`, the Activity was 33%.
Consider `CC(C)C(=O)c1oc2nc(-c3ccccc3Cl)c(-c3ccc(Cl)cc3)cc2c1NC(=O)CO`, for which the Activity was determined as 37%.

Test system in a further data set: not listed separately
Briefly: Lipophilicity, log D of the compound. Format: physicochemical. To be noted: HPLC, pH 7.3.
Turning to `CC(C)(C)C(=O)c1oc2nc(-c3ccccc3Cl)c(-c3ccc(Cl)cc3)cc2c1NC(=O)CO`, the logD (as a rule, lipophilicity at a set pH, counting ionised and neutral species) is 6.

Test system in a further data set: not listed separately
Put plainly: Plasma clearance in dog. The class given is ADME, organism-based, Canis lupus familiaris.
Conditions: not given
The method in brief: (§2)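 PK in dog and rhesus macaque. Bioavailability, plasma clearance (mL/min/kg) and terminal half-life derived from plasma drug levels.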
As for `CC(C)(C)C(=O)c1oc2nc(-c3ccccc3Cl)c(-c3ccc(Cl)cc3)cc2c1NC(=O)CO`, the clearance (commonly the volume of plasma or blood freed of the substance per unit of time) came to 3 mL/min/kg.
`CC(C)C(=O)c1oc2nc(-c3ccccc3Cl)c(-c3ccc(Cl)cc3)cc2c1NC(=O)CO` displayed a clearance of 4.9 mL/min/kg.

Test system in the next data set: not listed separately
Briefly: Bioavailability in rat. Format: ADME, organism-based. To be noted: in vivo.
For the compound `CC(C)(C)C(=O)c1oc2nc(-c3ccccc3Cl)c(-c3ccc(Cl)cc3)cc2c1NC(=O)CO`, the bioavailability (usually the share of a dose that reaches the circulation, judged against a reference dose that is usually intravenous) worked out at 32%.
Still for that read-out and setting: to `CC(C)(C)C(=O)c1oc2nc(-c3ccccc3Cl)c(-c3ccc(Cl)cc3)cc2c1N` belongs 100%.
Take `CC(C)C(=O)c1oc2nc(-c3ccccc3Cl)c(-c3ccc(Cl)cc3)cc2c1NC(=O)CO`: the bioavailability came out at 38%.

Test system in a further data set: not listed separately
Put plainly: Half life in rat at 3 mg/kg. The class given is ADME, organism-based. Details: dose 3 mg/kg. To be noted: in vivo.
With `CC(=O)Nc1c(C(C)=O)c(=O)n(C)c2nc(-c3ccc(Cl)cc3Cl)c(-c3ccc(Cl)cc3)cc12` [NAPHTHYRIDINONE], the half-life (in general, how long it takes for the measured level to halve) was greater than 8 h.

Test system in the next data set: not listed separately
Briefly: Drug level in rat plasma at 1 mg/kg, iv after 4 hrs. Format: ADME, organism-based. Details: dose 1 mg/kg, route intravenous. To be noted: read-out: Drug uptake.
`CC(C)(C)C(=O)c1oc2nc(-c3ccccc3Cl)c(-c3ccc(Cl)cc3)cc2c1NC(=O)CO`: the concentration at 4 h turned out to be 49 nM.
As to `CC(C)(C)C(=O)c1oc2nc(-c3ccccc3Cl)c(-c3ccc(Cl)cc3)cc2c1N`, the concentration at 4 h stood at 130 nM.
Still for that read-out and setting: the figure for `CC(C)C(=O)c1oc2nc(-c3ccccc3Cl)c(-c3ccc(Cl)cc3)cc2c1NC(=O)CO` is 160 nM.

Test system in the next data set: not listed separately
Put plainly: Half life in dog. The class given is ADME, organism-based, Canis lupus familiaris. To be noted: in vivo. The method in brief:
as §2
As to `CC(C)(C)C(=O)c1oc2nc(-c3ccccc3Cl)c(-c3ccc(Cl)cc3)cc2c1NC(=O)CO`, the half-life is 11 h.
Still for that read-out and setting: the figure for `CC(C)C(=O)c1oc2nc(-c3ccccc3Cl)c(-c3ccc(Cl)cc3)cc2c1NC(=O)CO` is 52 h.

The test system of a further data set is Rattus norvegicus. Briefly: Reduction of body weight in rat at 1 mg/kg, po after 13 days relative to control. Format: functional. Details: scale not given: the % may be the effect or the level left.
Conditions: not given
The method in brief: (§3)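 Chronic study in diet-induced obese rats with daily oral dosing at 1 mg/kg (for some compounds 0.1 and 0.3 mg/kg as well). Body weight change and cumulative food intake suppression were measured relative to vehicle. The 14-day study ended 18 h after the day-14 dose; one study ended on day 13.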
In the case of `CC(C)(C)C(=O)c1oc2nc(-c3ccccc3Cl)c(-c3ccc(Cl)cc3)cc2c1NC(=O)CO`, the Activity is reported as 6%.

Another data set concerns Rattus norvegicus. Put plainly: Reduction of body weight in DIO rat assessed as weight change at 1 mg/kg, po after 18 hrs. The class given is functional.
Conditions: not given
The method in brief: as §1
In the case of `CC(C)(C)C(=O)c1oc2nc(-c3ccccc3Cl)c(-c3ccc(Cl)cc3)cc2c1NC(=O)CO`, the Activity was -6 g.
As to `CC(C)(C)C(=O)c1oc2nc(-c3ccccc3Cl)c(-c3ccc(Cl)cc3)cc2c1N`, the Activity is reported as -4 g.
Take `CC(C)C(=O)c1oc2nc(-c3ccccc3Cl)c(-c3ccc(Cl)cc3)cc2c1NC(=O)CO`: the Activity is listed as -7 g.

Test system in a further data set: not listed separately
Put plainly: Half life in rat. The class given is ADME, organism-based. To be noted: in vivo.
In the case of `CC(C)(C)C(=O)c1oc2nc(-c3ccccc3Cl)c(-c3ccc(Cl)cc3)cc2c1NC(=O)CO`, the half-life was 3.5 h.
The same measure, in the same setting: to `CC(C)(C)C(=O)c1oc2nc(-c3ccccc3Cl)c(-c3ccc(Cl)cc3)cc2c1N` belongs 2.8 h.
Same read-out and setting: to `CC(C)C(=O)c1oc2nc(-c3ccccc3Cl)c(-c3ccc(Cl)cc3)cc2c1NC(=O)CO` belongs 3.3 h.

The test system of another data set is Rattus norvegicus. Put plainly: Reduction of body weight in DIO rat assessed as weight change at 1 mg/kg, po daily measured 18 hrs post dose on day 14. The class given is functional.
Conditions: not given
The method in brief: as §3
`CC(C)(C)C(=O)c1oc2nc(-c3ccccc3Cl)c(-c3ccc(Cl)cc3)cc2c1NC(=O)CO`: the Activity is on record as -19 g.

A further data set has as its system Rattus norvegicus. Put plainly: Suppression of food intake in DIO rat at 3 mg/kg relative to control. The class given is functional.
Conditions: not given
In the case of `CC(=O)Nc1c(C(C)=O)c(=O)n(C)c2nc(-c3ccc(Cl)cc3Cl)c(-c3ccc(Cl)cc3)cc12` [NAPHTHYRIDINONE], the Activity is listed as -68%.

Test system in a further data set: not listed separately
Briefly: Bioavailability in dog. The note with it: in vivo. The class given is ADME, organism-based, Canis lupus familiaris. The method in brief: as §2
`CC(C)(C)C(=O)c1oc2nc(-c3ccccc3Cl)c(-c3ccc(Cl)cc3)cc2c1NC(=O)CO` registered a bioavailability of 42%.
For the compound `CC(C)C(=O)c1oc2nc(-c3ccccc3Cl)c(-c3ccc(Cl)cc3)cc2c1NC(=O)CO`, the bioavailability was found to be 31%.

A further data set deals with Rattus norvegicus. Briefly: Suppression of food intake in DIO rat at 1 mg/kg, po measured 18 hrs post dose on day 14 relative to control.
Conditions: not given
Take `CC(C)(C)C(=O)c1oc2nc(-c3ccccc3Cl)c(-c3ccc(Cl)cc3)cc2c1NC(=O)CO`: the Activity was 19%.

Test system in a further data set: not listed separately
Briefly: Drug level in rat brain at 1 mg/kg, iv after 4 hrs. Format: ADME, organism-based. The note with it: read-out: Drug uptake. Details: dose 1 mg/kg, route intravenous.
Take `CC(C)(C)C(=O)c1oc2nc(-c3ccccc3Cl)c(-c3ccc(Cl)cc3)cc2c1NC(=O)CO`: the concentration at 4 h came out at 86 nM.
With `CC(C)(C)C(=O)c1oc2nc(-c3ccccc3Cl)c(-c3ccc(Cl)cc3)cc2c1N`, the concentration at 4 h came to 290 nM.
As for `CC(C)C(=O)c1oc2nc(-c3ccccc3Cl)c(-c3ccc(Cl)cc3)cc2c1NC(=O)CO`, the concentration at 4 h was 150 nM.

In a further data set the target is Cannabinoid receptor 2 (Homo sapiens, UniProt P34972). Briefly: Inhibition of human CB2 receptor.
Sequence of Cannabinoid receptor 2 (P34972 whole entry): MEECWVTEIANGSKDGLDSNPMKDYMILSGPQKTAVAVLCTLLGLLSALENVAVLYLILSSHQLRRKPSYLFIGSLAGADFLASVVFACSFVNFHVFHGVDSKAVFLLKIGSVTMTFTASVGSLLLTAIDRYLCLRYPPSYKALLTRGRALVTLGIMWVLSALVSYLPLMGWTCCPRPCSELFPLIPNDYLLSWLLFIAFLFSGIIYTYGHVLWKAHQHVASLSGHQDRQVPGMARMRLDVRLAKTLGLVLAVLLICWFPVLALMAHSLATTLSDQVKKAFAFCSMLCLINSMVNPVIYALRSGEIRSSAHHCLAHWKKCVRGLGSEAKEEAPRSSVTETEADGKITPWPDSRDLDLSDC
Conditions: not given
`Nc1c(C(=O)c2ccccc2)oc2nc(-c3ccc(Cl)cc3Cl)c(-c3ccc(Cl)cc3)cc12` yielded an IC50 of 440 nM.
Same read-out and setting: the figure for `CC(=O)c1oc2nc(-c3ccc(Cl)cc3Cl)c(-c3ccc(Cl)cc3)cc2c1N` is 1000 nM; for `CCC(=O)c1oc2nc(-c3ccccc3Cl)c(-c3ccc(Cl)cc3)cc2c1N` it is 1000 nM; for `CC(C)(O)C(=O)c1oc2nc(-c3ccccc3Cl)c(-c3ccc(Cl)cc3)cc2c1N` it is 2100 nM.
On the same count and under the same terms, to `CCC(=O)c1oc2nc(-c3ccc(Cl)cc3Cl)c(-c3ccc(Cl)cc3)cc2c1N` belongs 360 nM; to `CC(C)(C)C(=O)c1oc2nc(-c3ccccc3Cl)c(-c3ccc(Cl)cc3)cc2c1NC(=O)CO`, 3400 nM.
The same measure, in the same setting: to `CC(C)(C)C(=O)c1oc2nc(-c3ccccc3Cl)c(-c3ccc(Cl)cc3)cc2c1N` belongs 1900 nM; to `CNCC(=O)Nc1c(C(=O)C(C)(C)C)oc2nc(-c3ccccc3Cl)c(-c3ccc(Cl)cc3)cc12`, 3300 nM.
Turning to `CC(C)C(=O)c1oc2nc(-c3ccccc3Cl)c(-c3ccc(Cl)cc3)cc2c1NC(=O)CO`, it took 5100 nM to reach half-maximal inhibition (IC50).
On the same count and under the same terms, the figure for `CC(C)C(=O)c1oc2nc(-c3ccccc3Cl)c(-c3ccc(Cl)cc3)cc2c1N` is 1300 nM; for `CC(C)C(=O)c1oc2nc(-c3ccc(Cl)cc3Cl)c(-c3ccc(Cl)cc3)cc2c1N` it is 640 nM; for `CN(C)C(=O)Nc1c(C(=O)C(C)(C)C)oc2nc(-c3ccccc3Cl)c(-c3ccc(Cl)cc3)cc12` it is 1970 nM.
`CC(=O)Nc1c(C(=O)C(C)(C)C)oc2nc(-c3ccccc3Cl)c(-c3ccc(Cl)cc3)cc12` showed an IC50 greater than 2000 nM.

Test system in the next data set: not listed separately
Briefly: Plasma clearance in rat. Format: ADME, organism-based.
Conditions: not given
With `CC(C)(C)C(=O)c1oc2nc(-c3ccccc3Cl)c(-c3ccc(Cl)cc3)cc2c1NC(=O)CO`, the clearance came to 10 mL/min/kg.
The same measure, in the same setting: the figure for `CC(C)(C)C(=O)c1oc2nc(-c3ccccc3Cl)c(-c3ccc(Cl)cc3)cc2c1N` is 22 mL/min/kg; for `CC(C)C(=O)c1oc2nc(-c3ccccc3Cl)c(-c3ccc(Cl)cc3)cc2c1NC(=O)CO` it is 20 mL/min/kg.
